Shown are actives, neighbours in structure and some others; about 1.9% of the full set was active somewhere.
RAD52 anneal inh = inhibitors of human RAD52 DNA annealing | recombinant RAD52 DNA annealing, FRET fluorescence | P43351 | 0.46% of 360,000 active | inhibition, % at 18.7 µM | AID 651710;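 active = every replicate showing at least 50% inhibition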
Target sequence (P43351 whole entry, looked up): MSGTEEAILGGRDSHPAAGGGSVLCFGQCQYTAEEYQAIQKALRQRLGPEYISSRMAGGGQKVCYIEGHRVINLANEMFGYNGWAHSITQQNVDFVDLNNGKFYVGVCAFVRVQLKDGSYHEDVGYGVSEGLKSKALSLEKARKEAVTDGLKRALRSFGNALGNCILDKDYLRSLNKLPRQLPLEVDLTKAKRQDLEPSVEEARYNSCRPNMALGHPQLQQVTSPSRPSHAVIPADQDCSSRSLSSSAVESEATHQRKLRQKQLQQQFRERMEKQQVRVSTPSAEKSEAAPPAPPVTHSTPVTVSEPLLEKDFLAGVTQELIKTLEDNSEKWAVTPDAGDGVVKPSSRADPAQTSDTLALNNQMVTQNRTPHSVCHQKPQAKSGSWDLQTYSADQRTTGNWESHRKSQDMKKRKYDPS
Ecoli rRNA inh = selective bacterial rRNA inhibition in E. coli | E. coli WT GFP vs humanized-ribosome RFP mutants, fluorescence, 24 h; stronger effect = lower value; DMSO median 0, no signal -100 | GFP signal change (wild-type ribosome), % (test concentration not listed) | 1.6% of 350,000 active | AID 720706;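 active = significant combined selectivity score with lowered wild-type GFP, culture density cut under 30%, mutant RFP and density less affected; inactive = any of these conditions unmet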
RAD54 branch = blocks human RAD54 Holliday junction branch migration | Q92698 | FAM/BHQ fluorescence | inhibition, % at 10.4 µM | 0.14% of 360,000 active;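 active = mean normalized replicate activity at least 40 and at least half of replicates scoring 40 or more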;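 note: inhibitors cause a drop in the FAM fluorescence signal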
PglD DTNB = inhibitors of Campylobacter jejuni PglD acetyltransferase; purified PglD enzyme, DTNB colorimetric CoA detection; inhibition, % at 12.5 µM; 0.098% of 360,000 active; AID 602405; in the data active = inhibition above about 16%, passing the limit was not always enough
Cneo AK release = Cryptococcus neoformans lysis via adenylate kinase release | C. neoformans lysis, adenylate kinase release luminescence, 4 h; normalised: neutral wells 0, clomiphene wells 100 | lysis activity, % at 15 µM | 0.2% of 360,000 active | AID 651654;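 active = mean lysis activity across replicates of at least 80%, whatever share of replicates individually reach that level; inactive = mean lysis activity below 80%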
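read-out = cell lysis signal | test system = log-phase Cryptococcus neoformans yeast cells | input = cells at 5 × 10^6 per mL | medium = fresh YPD growth medium | signal = luminescent adenylate kinase detection reagent | timing = 4 h at 37 °C static, read 1 h later | dosing = single dose | controls = Clomiphene as positive lysis control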
Large screens that a line does not name were inactive.

O=C(C1CCN(S(=O)(=O)c2cccc3nsnc23)CC1)N1CCn2c1nc1ccccc12	none (no result: RAD52 anneal inh, Ecoli rRNA inh)
CCOc1ccc(N(CC(=O)NC(C(C)C)C(C)C)S(=O)(=O)c2ccc(OC)c(OC)c2)cc1	Ecoli rRNA inh -30 (no result: RAD54 branch, PglD DTNB, Cneo AK release)
O=C(NCc1nc2ccccc2[nH]1)C1=C[C@@H](c2coc3ccccc3c2=O)C[C@@H](OCCCCO)O1	none (no result: Ecoli rRNA inh, RAD54 branch, PglD DTNB)
Cc1ccccc1N1CCN(Cc2nc(Cc3ccccc3)no2)CC1	Ecoli rRNA inh -28 (no result: RAD54 branch, PglD DTNB, Cneo AK release)
CSc1cccc(NC(=S)N(CCCN2CCC(C)CC2)Cc2cccs2)c1	Ecoli rRNA inh -19
C[C@H]1CN([C@@H](C)CO)C(=O)c2cccc(NC(=O)c3nc4ccccc4s3)c2O[C@@H]1CN(C)S(=O)(=O)c1cn(C)cn1	none
O=C(Nc1ccc2c(c1)OCO2)N[C@H]1CC[C@@H](CCNC(=O)C2CCOCC2)O[C@H]1CO	none
CCn1c(C)csc1=NC(=O)c1ccccc1O	Ecoli rRNA inh -23
Cn1c(C(=O)O)c(CC(=O)N2CCC(Cc3ccccc3)CC2)c2ccccc21	Ecoli rRNA inh -26
O=C(C[C@H]1C[C@H]2c3cc(NC(=O)C4CCC4)ccc3O[C@H]2[C@@H](CO)O1)NCc1cccc(F)c1	Cneo AK release 94
CCC(=O)Nc1ccc2c(c1)OC[C@@H](C)N(Cc1ccccn1)C[C@@H](C)[C@H](OC)CN(C)C2=O	PglD DTNB 18 (no result: RAD52 anneal inh)
CCOC(=O)c1ccoc1CN1CCN(S(=O)(=O)c2ccc(C)c(C)c2)CC1	Ecoli rRNA inh -20.1
COc1ccc(CC(=O)NCC(=O)N/N=C/c2c[nH]c3ccccc23)cc1	Ecoli rRNA inh -37
Cc1nn2c(NCCCn3ccnc3)cc(C(C)C)nc2c1-c1ccccc1	Ecoli rRNA inh -44.6 (no result: RAD54 branch, PglD DTNB, Cneo AK release)
COc1ccc2c3c(n(C)c2c1)[C@@H](CO)N(C(=O)C1CCOCC1)CC31CCN(C(=O)C2CC2)CC1	none (no result: RAD54 branch, PglD DTNB, Cneo AK release)
O=C(NCc1ccccc1)c1nc2ccccc2s1	Ecoli rRNA inh -30
O=C(N/N=C/c1c[nH]c2ccccc12)C1CC1c1ccccc1 (stereo not given)	Ecoli rRNA inh -28 (no result: RAD54 branch, PglD DTNB, Cneo AK release)
C[C@@H]1CN([C@@H](C)CO)C(=O)c2cc(C#CCN(C)C)cnc2O[C@H]1CN(C)C(=O)c1ccc(F)cc1	none
C=CCC1(O)C(=O)N2C(=C1C(=O)OCC)c1ccc3ccccc3c1CC2(C)C (stereo not given)	none (no result: RAD52 anneal inh, Ecoli rRNA inh)
C[C@H]1C=C(C(=O)Nc2ccccc2)O[C@@H](OCCCCO)C1	none (no result: Ecoli rRNA inh)
O=C(N/N=C/c1ccccn1)c1ccc(NC(=O)c2ccc(F)cc2)cc1	none
O=C(Nc1c2ccccc2nc2ccccc12)C(Cl)(Cl)Cl	RAD54 branch 82.9 (no result: RAD52 anneal inh, Ecoli rRNA inh)
Cc1c(CCC(=O)NCC(=O)O)c(=O)oc2cc3occ(-c4ccccc4)c3cc12	Ecoli rRNA inh -20 (no result: PglD DTNB)
CC(=O)c1ccc(N2CCN(Cc3nc(Cc4ccccc4)no3)CC2)cc1	none (no result: RAD54 branch, PglD DTNB, Cneo AK release)
C[C@@H]1CCCCO[C@H](CN(C)C(=O)Nc2ccc(F)cc2)[C@H](C)CN([C@H](C)CO)C(=O)c2cc(NS(C)(=O)=O)ccc2O1	none
C[C@H](NC(=O)[C@@H]1N[C@@H]2c3ccc(C4=CCCCC4)c(=O)n3C[C@@H]2[C@H]1CO)c1ccccc1	none
CCOC(=O)COC(=O)c1ccc(O)cc1	none (no result: RAD52 anneal inh, Ecoli rRNA inh)
COc1cc2c(c(OC)c1OC)C(=O)C(=Cc1ccccc1)O2	Ecoli rRNA inh -29
CCCCc1ccc(NC(=O)CSc2nc3ncccc3[nH]2)cc1	Ecoli rRNA inh -26
O=C(COc1ccc2ccccc2c1)Nc1nccs1	Ecoli rRNA inh -22 (no result: RAD54 branch, PglD DTNB, Cneo AK release)
Cc1cc(C)nc(OC(C(=O)O)C(OCCC(C)C)(c2ccccc2)c2ccccc2)n1 (stereo not given)	none
O=Cc1ccc2c(c1)CCN2Cc1ccccc1	Ecoli rRNA inh -19
FC(F)(F)c1ccc(NC(=S)NC2CCCCC2)cc1	Ecoli rRNA inh -53.5
CCC[C@@H](CN1CCC[C@H]1CN1C(N)=NC[C@@H]1Cc1ccccc1)N1C[C@@H](Cc2ccccc2)N(CCc2ccc(Cl)c(Cl)c2)C1=N	RAD52 anneal inh 56.1
O=C(CN1C(=O)NC2(CCCCCCC2)C1=O)NCc1cccs1	none
C[C@@H]1CCCCO[C@H](CN(C)Cc2ccc(Cl)c(Cl)c2)[C@@H](C)CN([C@@H](C)CO)C(=O)c2cc(NS(=O)(=O)c3cn(C)cn3)ccc2O1	none
CCC(=O)Nc1ccc2c(c1)C(=O)N(C)C[C@@H](OC)[C@H](C)CN(C(=O)CN(C)C)[C@@H](C)CO2	none (no result: RAD52 anneal inh, RAD54 branch, PglD DTNB, Cneo AK release)
O=C(CSc1ccc(-c2cccnc2)nn1)N1CCCc2ccccc21	Ecoli rRNA inh -23 (no result: RAD54 branch, PglD DTNB, Cneo AK release)
Cc1cccc(-c2ccc(C3[C@H]4CNC[C@@H]3N4S(=O)(=O)c3ccccc3C)cc2)c1 (stereo not given in full)	none (no result: RAD54 branch, PglD DTNB, Cneo AK release)
O=C(C[C@H]1C[C@@H]2c3cc(NC(=O)CC4CC4)ccc3O[C@@H]2[C@@H](CO)O1)NCc1cccc(F)c1	Cneo AK release 91
Cc1cccc(N2CCN(C(=O)CNC(=O)c3cccc([N+](=O)[O-])c3)CC2)c1C	Ecoli rRNA inh -19
CC(C)(C)C1CCC(=NNc2nc3ccccc3[nH]2)CC1 (stereo not given)	Ecoli rRNA inh -23 (no result: RAD54 branch, PglD DTNB, Cneo AK release)
CN(C)CCCN(C(=O)c1ccc(S(=O)(=O)N2CCc3ccccc32)cc1)c1nc2c(Cl)cccc2s1	Ecoli rRNA inh -40
CCC(=O)N1[C@H](CO)[C@H](c2ccccc2)[C@H]1CN(CC)C(=O)c1cccc(F)c1	Cneo AK release 95.8
CCN(CC)CCN(C(=O)/C=C/c1cccs1)c1nc2ccc(F)cc2s1	none
COCC(=O)N1CCC2(CC1)CN(C(=O)COC)[C@H](CO)c1c2c2ccc(OC)cc2n1C	none (no result: RAD52 anneal inh, RAD54 branch, PglD DTNB, Cneo AK release)
COc1cccc(CNC(=O)[C@H]2[C@H](CO)[C@H]3Cn4c(cccc4=O)[C@@H]2N3C(=O)C2CCCC2)c1	none (no result: RAD54 branch, PglD DTNB, Cneo AK release)
Cc1cccc(S(=O)(=O)N2CCCCN3[C@H](CO)[C@@H](c4ccc(C#CC(C)C)cc4)[C@H]3C2)c1	none
